# Tests used:
# [1] = target: T1, Estrogen receptor (Homo sapiens) (UniProt P03372); assay: Inhibition of [3H]E2 binding to human Estrogen receptor-alpha ligand binding domain (LBD) expressed in Escherichia coli lysates
# T1 sequence (whole entry): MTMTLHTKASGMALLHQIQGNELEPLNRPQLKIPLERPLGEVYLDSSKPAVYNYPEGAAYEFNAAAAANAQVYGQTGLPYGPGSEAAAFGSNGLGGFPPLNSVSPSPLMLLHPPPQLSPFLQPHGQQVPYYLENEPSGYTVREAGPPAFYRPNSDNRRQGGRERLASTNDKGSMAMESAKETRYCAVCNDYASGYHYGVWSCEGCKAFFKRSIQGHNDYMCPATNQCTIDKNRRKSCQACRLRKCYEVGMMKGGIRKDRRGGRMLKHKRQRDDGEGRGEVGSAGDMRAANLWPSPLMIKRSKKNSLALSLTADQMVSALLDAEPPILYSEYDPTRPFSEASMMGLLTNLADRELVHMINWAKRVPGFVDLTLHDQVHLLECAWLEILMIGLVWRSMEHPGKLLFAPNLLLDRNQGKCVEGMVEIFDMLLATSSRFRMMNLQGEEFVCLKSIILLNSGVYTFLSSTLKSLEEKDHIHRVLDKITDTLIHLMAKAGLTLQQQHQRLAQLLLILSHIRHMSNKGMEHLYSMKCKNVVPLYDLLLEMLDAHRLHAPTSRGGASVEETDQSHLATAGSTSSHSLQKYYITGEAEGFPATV
# Summary of the method: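 Human ERα LBD (M250-V595) expressed in E. coli lysates, competed against [3H]E2 overnight at room temperature. Bound separated by dextran-coated charcoal. RBA = EC50 of E2 / EC50 of analogue × 100, from at least three experiments in duplicate.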
# [2] = tested on: Ishikawa; assay: Inhibitory constant against stimulation of alkaline phosphatase activity in Ishikawa cells; na is not active; format: functional, cell-based, Homo sapiens
# [3] = target: Estrogen receptor beta (Homo sapiens) (UniProt Q92731); assay: Inhibition of [3H]E2 binding to human Estrogen receptor-beta ligand binding domain (LBD) expressed in Escherichia coli lysates
# Summary of the method: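 Human ERβ LBD (M214-Q530) in E. coli lysates; overnight room-temperature competition with [3H]E2, charcoal separation of bound from free. RBA relative to E2 from EC50 ratio × 100, at least three duplicate experiments.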
# [4] = target: Estrogen receptor (Rattus norvegicus) (UniProt P06211+Q62986); assay: Relative binding affinity for estrogen receptor of rat uterine cytosol; format: protein assay
# Summary of the method: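 Cytosol from uteri of Sprague-Dawley rats taken 24 h after castration, homogenized in TEGDMo buffer (pH 7.4), spun at 105 000g. Incubated on ice overnight with 1 nM [3H]E2 and competitor at 10^-12 to 10^-6 M. Dextran-coated charcoal separation, counting. RBA = EC50 E2 / EC50 analogue × 100, at least three duplicate experiments.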
# [5] = tested on: Ishikawa; assay: Inhibitory constant against stimulation of alkaline phosphatase activity in Ishikawa cells; format: functional, cell-based, Homo sapiens
# [6] = tested on: Ishikawa; assay: Relative stimulatory activity in Ishikawa cells with respect to E2; format: functional, Homo sapiens
# Summary of the method: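 Ishikawa alkaline phosphatase induction: phenol red-free medium, charcoal-stripped bovine serum, 3-day exposure to steroid across at least 6 log units. Read kinetically at 405 nm with 5 mM p-nitrophenyl phosphate, pH 9.8. RSA = (1/EC50 analogue) / (1/EC50 E2) × 100, fitted in at least three duplicate experiments.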
# [7] = tested on: Ishikawa; assay: Inhibitory constant against stimulation of alkaline phosphatase activity in Ishikawa cells; weak mixed agonist/antagonist; format: functional, cell-based, Homo sapiens
# [8] = tested on: Ishikawa; assay: Inhibitory constant against stimulation of alkaline phosphatase activity in Ishikawa cells; (agonist); format: functional, cell-based, Homo sapiens
# [9] = tested on: Ishikawa; assay: Estrogenic potency measured as stimulation of alkaline phosphatase activity relative to E2 in human endometrialadenocarcinoma cells (Ishikawa); format: functional
# Summary of the method: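 Ishikawa human endometrial adenocarcinoma cells grown in phenol red-free medium with charcoal-stripped bovine serum and steroid over at least 6 orders of magnitude for 3 days. Cells washed, freeze-thawed, then given 5 mM p-nitrophenyl phosphate at pH 9.8, with kinetic reading of p-nitrophenol at 405 nm. At least three experiments in duplicate; EC50 by curve fitting.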
# [10] = tested on: Ishikawa; assay: Inhibitory constant against stimulation of alkaline phosphatase activity in Ishikawa cells; mixed agonist/antagonist moderate activity; format: functional, cell-based, Homo sapiens
# [11] = tested on: Ishikawa; assay: Inhibitory constant of the compound against stimulationofalkaline phosphatase activity inIshikawa cells; weak mixed agonist/antagonist; format: functional, cell-based, Homo sapiens
# [12] = tested on: Ishikawa; assay: Inhibitory constant against stimulation of alkaline phosphatase activity in Ishikawa cells; ag./ant. is mixed agonist/antagonist; format: functional, cell-based, Homo sapiens
# [13] = tested on: Ishikawa; assay: Inhibitory constant against stimulation of alkaline phosphatase activity in Ishikawa cells; not active; format: functional, cell-based, Homo sapiens
# Estrogen receptor beta (Homo sapiens), sequence (Q92731 whole entry, the tested form may be a part): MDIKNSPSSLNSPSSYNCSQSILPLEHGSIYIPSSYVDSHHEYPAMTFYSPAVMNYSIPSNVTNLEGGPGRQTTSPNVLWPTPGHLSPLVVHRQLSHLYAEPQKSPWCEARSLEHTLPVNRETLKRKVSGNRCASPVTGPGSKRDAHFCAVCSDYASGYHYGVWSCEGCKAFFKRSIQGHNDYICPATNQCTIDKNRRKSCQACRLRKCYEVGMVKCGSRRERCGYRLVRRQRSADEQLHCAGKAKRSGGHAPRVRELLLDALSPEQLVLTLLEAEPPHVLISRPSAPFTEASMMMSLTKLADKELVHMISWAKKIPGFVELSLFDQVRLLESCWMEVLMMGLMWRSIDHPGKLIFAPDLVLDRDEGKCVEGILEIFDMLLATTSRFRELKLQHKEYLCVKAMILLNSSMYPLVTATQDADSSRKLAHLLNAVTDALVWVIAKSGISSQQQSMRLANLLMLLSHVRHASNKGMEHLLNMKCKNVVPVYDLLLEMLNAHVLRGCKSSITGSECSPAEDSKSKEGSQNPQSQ
SMILES,RBA [1] [%],RBA [3] [%],RBA [4] [%],Ki [5] [nM],further results
CCCCO[C@H]1C[C@]2(C)[C@@H](O)CC[C@H]2[C@@H]2CCc3cc(O)ccc3[C@H]21,7.5,21,2.1,–,Ki [2]: Not Active
CCOCCC[C@H]1C[C@]2(C)[C@@H](O)CC[C@H]2[C@@H]2CCc3cc(O)ccc3[C@@H]12,87,75,48,0.3,–
"C[C@]12C[C@H](CCOCCF)[C@@H]3c4ccc(O)cc4CCC3[C@@H]1CC[C@@H]2O (single isomer, unassigned)",112,34,16,55,–
"CCCOC(=O)C[C@H]1C[C@]2(C)[C@@H](O)CC[C@H]2C2CCc3cc(O)ccc3[C@H]21 (single isomer, unassigned)",–,–,38,1,–
"CC(C)OC(=O)C[C@H]1C[C@]2(C)[C@@H](O)CC[C@H]2C2CCc3cc(O)ccc3[C@H]21 (single isomer, unassigned)",–,–,17,2.1,–
CCC(=O)CC[C@H]1C[C@]2(C)[C@@H](O)CC[C@H]2[C@@H]2CCc3cc(O)ccc3[C@@H]12,–,–,3.7,16,–
"CCC(=O)C[C@H]1C[C@]2(C)[C@@H](O)CC[C@H]2C2CCc3cc(O)ccc3[C@H]21 (single isomer, unassigned)",–,–,18,–,Stimulatory activity [6]: 1.9%; Ki [7]: Partial agonist
CCNC(=O)CC[C@H]1C[C@]2(C)[C@@H](O)CC[C@H]2[C@@H]2CCc3cc(O)ccc3[C@@H]12,–,–,3.7,–,Ki [7]: Partial agonist
COC[C@H]1C[C@]2(C)C(O)CC[C@H]2[C@@H]2CCc3cc(O)ccc3[C@@H]12 (some centres undefined),114,240,20,–,Ki [8]: Agonist; Relative stimulatory activity [9]: 125%
"CC(C)(C)OCC[C@H]1C[C@]2(C)[C@@H](O)CC[C@H]2C2CCc3cc(O)ccc3[C@H]21 (single isomer, unassigned)",5,2,2.3,20,–
"CCCOCC[C@H]1C[C@]2(C)[C@@H](O)CC[C@H]2C2CCc3cc(O)ccc3[C@H]21 (single isomer, unassigned)",54,88,65,0.3,–
"COCC[C@H]1C[C@]2(C)[C@@H](O)CC[C@H]2C2CCc3cc(O)ccc3[C@H]21 (single isomer, unassigned)",67,90,25,–,Ki [10]: Partial agonist
"CCOC(=S)C[C@H]1C[C@]2(C)[C@@H](O)CC[C@H]2C2CCc3cc(O)ccc3[C@H]21 (single isomer, unassigned)",–,–,10,2.7,–
CNC(=O)CC[C@H]1C[C@]2(C)[C@@H](O)CC[C@H]2[C@@H]2CCc3cc(O)ccc3[C@@H]12,–,–,0.6,–,Ki [7]: Partial agonist
"CC(C)OCC[C@H]1C[C@]2(C)[C@@H](O)CC[C@H]2C2CCc3cc(O)ccc3[C@H]21 (single isomer, unassigned)",45,32,15,0.4,–
"CC(C)(C)COC(=O)C[C@H]1C[C@]2(C)[C@@H](O)CC[C@H]2C2CCc3cc(O)ccc3[C@H]21 (single isomer, unassigned)",–,–,10,5.2,–
CCCOC[C@H]1C[C@]2(C)[C@@H](O)CC[C@H]2[C@@H]2CCc3cc(O)ccc3[C@@H]12,146,125,43,0.3,–
CC(C)OCCC[C@H]1C[C@]2(C)[C@@H](O)CC[C@H]2[C@@H]2CCc3cc(O)ccc3[C@@H]12,220,93,114,0.2,–
"CCNC(=O)C[C@H]1C[C@]2(C)[C@@H](O)CC[C@H]2C2CCc3cc(O)ccc3[C@H]21 (single isomer, unassigned)",–,–,0.1,–,Ki [11]: Partial agonist
"CCOCC[C@H]1C[C@]2(C)[C@@H](O)CC[C@H]2C2CCc3cc(O)ccc3[C@H]21 (single isomer, unassigned)",49,40,31,0.3,–
C[C@]12C[C@H](COCCF)[C@@H]3c4ccc(O)cc4CC[C@H]3[C@@H]1CC[C@@H]2O,27,35,10,–,Ki [7]: Partial agonist
COCCC[C@H]1C[C@]2(C)[C@@H](O)CC[C@H]2[C@@H]2CCc3cc(O)ccc3[C@@H]12,159,111,34,0.3,–
CC(C)(C)OCCC[C@H]1C[C@]2(C)[C@@H](O)CC[C@H]2[C@@H]2CCc3cc(O)ccc3[C@@H]12,128,82,81,0.09,–
CCCC(=O)CC[C@H]1C[C@]2(C)[C@@H](O)CC[C@H]2[C@@H]2CCc3cc(O)ccc3[C@@H]12,–,–,7.7,13,–
"CCCC(=O)C[C@H]1C[C@]2(C)[C@@H](O)CC[C@H]2C2CCc3cc(O)ccc3[C@H]21 (single isomer, unassigned)",–,–,13,3.1,–
C[C@]12C[C@H](CCCOCCF)[C@@H]3c4ccc(O)cc4CC[C@H]3[C@@H]1CC[C@@H]2O,96,140,47,1.1,–
CCOC[C@H]1C[C@]2(C)[C@@H](O)CC[C@H]2[C@@H]2CCc3cc(O)ccc3[C@@H]12,70,73,28,–,Ki [12]: Partial agonist
CC(=O)CC[C@H]1C[C@]2(C)[C@@H](O)CC[C@H]2[C@@H]2CCc3cc(O)ccc3[C@@H]12,–,–,1,–,Ki [13]: Not Active
CCCCOC[C@H]1C[C@]2(C)[C@@H](O)CC[C@H]2[C@@H]2CCc3cc(O)ccc3[C@@H]12,102,268,44,0.1,–
